From PubChem
The list is not random: actives were taken first. Their share in the collection is about 1.2%.
RanGTP-Impb inh: disruptors of Ran-importin-beta complex formation – biochemical, FRET, CFP-Ran, YFP-importin-beta, homogeneous, primary screen | AID 2216 | inhibition, % (test concentration not listed) | cell-free CFP-Ran/YFP-importin-beta FRET ratio | 300,000 compounds, 1.1% hits;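 active = more than half of the replicate wells show a fall in the fluorescence ratio signal beyond about 16%, limit read from the data, passing the limit was not always enough; inconclusive = exactly half of the replicate wells pass the set limit; inactive = fewer than half of replicates pass the limit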
CaV13 ICDI inh: Disruptors of the CACNA1D IQ motif to Ca2+-dependent inactivation inhibitor domain association, primary screening, Förster resonance energy transfer in intact living …. HEK cells, CFP/YFP FRET ICDI-IQ, plate reader, 10 min; percent FRET-ratio fall versus neutral wells. inhibition, % at 12.3 µM. 340,000 compounds, 0.098% hits. AID 743397;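 active = mean replicate inhibition of at least 30% and at least 1% of replicates passing that level; inconclusive = only one of the two criteria is met; inactive = neither criterion is met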
Runt-SMMHC FRET: blocks binding of human RUNX1 Runt domain to CBFb-SMMHC | Q01196+Q13951 | inhibition, % at 20 µM | Cerulean-Runt/Venus-CBFb-SMMHC FRET ratio 530/480, 1 h | 220,000 compounds, 0.74% hits;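 active = mean inhibition across duplicate retests at 20 µM reaching about 50%, limit read from the data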;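 also: inhibitors lower the FRET ratio by blocking Runt binding to CBFb-SMMHC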
Target sequence (Q01196 whole entry, looked up, the tested form may be a part): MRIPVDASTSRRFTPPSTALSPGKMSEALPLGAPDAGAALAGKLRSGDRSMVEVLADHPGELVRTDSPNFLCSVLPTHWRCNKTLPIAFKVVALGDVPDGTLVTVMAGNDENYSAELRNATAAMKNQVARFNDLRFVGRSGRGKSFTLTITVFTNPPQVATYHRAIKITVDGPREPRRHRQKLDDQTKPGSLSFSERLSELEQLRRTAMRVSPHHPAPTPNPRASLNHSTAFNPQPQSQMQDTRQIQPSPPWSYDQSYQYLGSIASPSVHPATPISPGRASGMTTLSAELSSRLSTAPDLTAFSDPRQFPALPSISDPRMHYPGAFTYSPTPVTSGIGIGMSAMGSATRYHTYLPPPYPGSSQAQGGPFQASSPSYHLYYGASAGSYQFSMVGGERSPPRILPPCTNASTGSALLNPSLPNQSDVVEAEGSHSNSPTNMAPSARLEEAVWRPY
Target sequence (Q13951 whole entry, looked up, the tested form may be a part): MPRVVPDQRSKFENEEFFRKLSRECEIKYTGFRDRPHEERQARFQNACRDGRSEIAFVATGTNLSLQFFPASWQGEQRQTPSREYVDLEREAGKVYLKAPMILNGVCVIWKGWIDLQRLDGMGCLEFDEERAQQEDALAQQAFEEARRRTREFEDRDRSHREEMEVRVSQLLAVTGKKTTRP
Runt-CBFb FRET: blocks binding of human RUNX1 Runt domain to CBFb. AID 1496. inhibition, % at 20 µM. Cerulean-Runt/Venus-CBFb FRET ratio 530/480, 1 h. Q01196+Q13951. 220,000 compounds, 0.46% hits;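 active = inhibition over about 50% at 20 µM in the single-dose screen, limit read from the data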
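Assay system: Cerulean-Runt domain fusion protein, energy donor; Signal: fluorescence energy transfer, 422 nm excitation, 530/480 nm emission; Timing: 1 h compound exposure, room temperature; Control set: unlabeled CBFb; Medium: Tris buffer pH 7.5 with salts and BSA; Compound: single test concentration of 20 µM, 1% DMSO final; Probe or stimulus: Venus-CBFb 100 nM.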
A number is an active result; 0 = inactive; ? = inconclusive; - = not tested or not shown; + = active, no number.

SMILES	RanGTP-Impb inh	CaV13 ICDI inh	Runt-SMMHC FRET	Runt-CBFb FRET
CCN(CC)C(=O)CSc1nc2ccccc2c(=O)n1-c1cccc(OC)c1	0	0	0	0
O=C(Nc1nccs1)c1cccnc1Cl	0	0	-	-
COc1ccc(C2C(C#N)=C(N)SC(N)=C2C#N)cc1OC	47.5	0	0	0
CCOC(=O)c1c(NC(=S)Nc2ccccc2)sc2c1CCN(CCc1ccccc1)C2	-	-	0	94.3
N=c1c2c(ncn1Cc1ccco1)Oc1ccc3ccccc3c1C2c1ccccc1 (centres undefined)	0	0	0	0
N=c1c(C(=O)NC2CCCCC2)cc2c(=O)n3ccccc3nc2n1CCc1ccccc1	160.7	0	-	-
CCCCN(C(=O)c1oc2ccc(OCC)cc2c1C)c1c(N)n(CC(C)C)c(=O)[nH]c1=O	0	0	-	-
COc1cc2c(C(=O)Nc3ccc4c(c3)OCO4)cn(CC(C)C)c(=O)c2cc1OC	22	-	0	0
COc1ccc(C2C(C#N)=C(N)OC(C(C)(C)C)=C2C#N)cc1OC (centres undefined)	0	-	0	0
CN(C)CCNC(=O)/C(=N\O)c1ccccn1	0	0	0	0
COC(=O)c1c(NC(=O)C2COc3ccccc3O2)sc2c1CCN(Cc1ccccc1)C2 (centres undefined)	69.3	0	0	0
Cc1ccc(C(=O)/C=C/NCc2ccc(F)cc2)cc1	30.6	0	0	0
COc1ccccc1CNC(=O)c1nccnc1CO	0	0	-	-
COc1ccc(C2=CC(c3ccco3)n3ncnc3N2)cc1 (centres undefined)	-	-	87	0
NC(=O)C1=C(c2ccccc2)c2ccccc2C1=O	-	0	-	-
CN1CCc2c(OCC(=O)NC3CCCCC3)cccc2C1=O	0	0	-	-
CCN(CC)c1ccc(/C=N/NC(=O)c2cccc(S(=O)(=O)Nc3ccccc3OC)c2)c(O)c1	0	0	81	0
CCn1nc(NC(=O)c2ccncc2)c2cc3ccc(C)cc3nc21	23.9	0	0	0
COc1cc(C2C(C#N)=C(N)Oc3cc(O)ccc32)cc(OC)c1OC (centres undefined)	68.9	0	0	0
COc1cccc(-n2c(C)cc(/C=C3\C(=N)N4N=C(CC(=O)N5CCOCC5)SC4=NC3=O)c2C)c1	16.1	0	-	-
OC1CCCN(Cc2cn(Cc3ccccc3)nc2-c2cc3ccccc3o2)C1 (centres undefined)	0	0	0	0
C[C@H](O)[C@@H]1C(=O)N2CCc3c([nH]c4ccccc34)[C@@H]2C[C@@H]1N(C)C(=O)Nc1ccc(Br)cc1	-	0	-	-
CN1CCN(c2nc3ccccn3c(=O)c2/C=C(\C#N)S(=O)(=O)c2ccccc2)CC1	72	99	0	0
Cc1cc(NCCCCO)n2c(nc3ccccc32)c1C#N	38.3	0	0	0
Brc1cc2c(cc1-c1nc3ccccc3s1)OCO2	0	0	-	-
SMILES	RanGTP-Impb inh	CaV13 ICDI inh	Runt-SMMHC FRET	Runt-CBFb FRET
Cc1cc(N2C(=O)C(O)=C(C(=O)c3cc4ccccc4o3)C2c2ccc(Br)cc2)no1 (centres undefined)	46.9	0	-	-
CCCc1cc(NCCCCO)n2c(nc3ccccc32)c1C#N	43	0	54	0
O=C(c1cccc(Cl)c1)N1CCC(=O)N(C(COCc2ccccc2)Cc2ccccc2)CC1 (centres undefined)	0	55.3	0	0
O=C(O)COc1ccc2c(c1)O/C(=C\c1cccs1)C2=O	0	0	56	0
CC(=O)Nc1cccc(-c2ccnc3c2CC(C(=O)NCc2cccc(Cl)c2)O3)c1 (centres undefined)	-	45	-	-
Cc1[nH]c2ccccc2c1CCO	0	-	0	0
CC(C)[C@H](NC(=O)N1c2ccccc2NC(=O)[C@@H]1C(C)C)C(=O)N1CCC(C(=O)O)CC1	0	-	-	-
CCOC(=O)C1=C(C)NC2=C(C(=O)CC(C)(C)C2)C1c1cccc(C)n1 (centres undefined)	?	0	87.7	0
Fc1ccc(NC(=S)N2CCN(c3cccc(C(F)(F)F)c3)CC2)cc1	27.0	0	0	0
COc1ccc(-c2c(C)nn3c(N)c(-c4ccccc4)cnc23)cc1OC	0	0	-	-
Nc1nc2nc(-c3cccs3)cc(C(F)(F)F)n2n1	62	0	91	66
S=C1NC2=C(CCCC2=C2SCCCS2)C(c2ccccc2)N1 (centres undefined)	0	0	0	0
COc1cccc(C=Nc2ccccc2C(=O)Nc2nccs2)c1OC	0	-	51.5	0
CSc1nc(-c2ccccc2)nc(C(C)C)n1	-	0	-	-
CCOC(=O)c1c(N)sc2c1CCN(CCc1ccccc1)C2	72.4	0	-	-
CCOC(=O)c1c(NC(=O)CSc2ncccn2)sc2c1CC(C)(C)NC2(C)C	0	-	-	-
CCOc1ccc(CNc2ccc3c(c2)ncn3C(C)(C)C)cc1	19.1	0	-	-
Cc1cccc(N2NC(=O)/C(=C/c3ccc(-c4ccc(Cl)c(C(=O)O)c4)o3)C2=O)c1	0	0	0	0
Cc1cccc(S(=O)(=O)NNC(=O)Cc2cccn2C)c1	0	0	0	0
